BB579 growth dn: reduces growth of yeast BB579 in restrictive medium; 0.51% of 140,000 active; S. cerevisiae BB579 growth, OD615, 48 h; inhibition, % at 10 µM;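 active = inhibition above a set limit, 3 SD over the mean compound inhibition, cut at about 44% in these data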
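Test system: Saccharomyces cerevisiae DeaD strain BB579, replicative lifespan model yeast | Buffer or medium: Restrictive CSMM-D medium | Doses: One dose, 10 µM compound with 0.25% DMSO | Incubation: 48 h exposure, 30 °C | Detection: Culture absorbance at 615 nm | Control set: Amphotericin B at 10 µg/mL as positive control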
KCC2 mod: modulates chloride dependent transport by human KCC2 | B-score of Tl+ flux slope (higher = more flux/activation; lower = inhibition) at 10 µM | 2.2% of 190,000 active | KCC2 cells, thallium flux FluoZin-2 fluorescence | Q9H2X9;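 active = thallium flux slope and its plate-corrected score both differing from the plate sample mean at a set confidence after two filtering rounds, in either direction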;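 also: slope of fluorescence scaled to starting intensity during 10 to 20 s after thallium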
Target sequence (Q9H2X9 whole entry, looked up): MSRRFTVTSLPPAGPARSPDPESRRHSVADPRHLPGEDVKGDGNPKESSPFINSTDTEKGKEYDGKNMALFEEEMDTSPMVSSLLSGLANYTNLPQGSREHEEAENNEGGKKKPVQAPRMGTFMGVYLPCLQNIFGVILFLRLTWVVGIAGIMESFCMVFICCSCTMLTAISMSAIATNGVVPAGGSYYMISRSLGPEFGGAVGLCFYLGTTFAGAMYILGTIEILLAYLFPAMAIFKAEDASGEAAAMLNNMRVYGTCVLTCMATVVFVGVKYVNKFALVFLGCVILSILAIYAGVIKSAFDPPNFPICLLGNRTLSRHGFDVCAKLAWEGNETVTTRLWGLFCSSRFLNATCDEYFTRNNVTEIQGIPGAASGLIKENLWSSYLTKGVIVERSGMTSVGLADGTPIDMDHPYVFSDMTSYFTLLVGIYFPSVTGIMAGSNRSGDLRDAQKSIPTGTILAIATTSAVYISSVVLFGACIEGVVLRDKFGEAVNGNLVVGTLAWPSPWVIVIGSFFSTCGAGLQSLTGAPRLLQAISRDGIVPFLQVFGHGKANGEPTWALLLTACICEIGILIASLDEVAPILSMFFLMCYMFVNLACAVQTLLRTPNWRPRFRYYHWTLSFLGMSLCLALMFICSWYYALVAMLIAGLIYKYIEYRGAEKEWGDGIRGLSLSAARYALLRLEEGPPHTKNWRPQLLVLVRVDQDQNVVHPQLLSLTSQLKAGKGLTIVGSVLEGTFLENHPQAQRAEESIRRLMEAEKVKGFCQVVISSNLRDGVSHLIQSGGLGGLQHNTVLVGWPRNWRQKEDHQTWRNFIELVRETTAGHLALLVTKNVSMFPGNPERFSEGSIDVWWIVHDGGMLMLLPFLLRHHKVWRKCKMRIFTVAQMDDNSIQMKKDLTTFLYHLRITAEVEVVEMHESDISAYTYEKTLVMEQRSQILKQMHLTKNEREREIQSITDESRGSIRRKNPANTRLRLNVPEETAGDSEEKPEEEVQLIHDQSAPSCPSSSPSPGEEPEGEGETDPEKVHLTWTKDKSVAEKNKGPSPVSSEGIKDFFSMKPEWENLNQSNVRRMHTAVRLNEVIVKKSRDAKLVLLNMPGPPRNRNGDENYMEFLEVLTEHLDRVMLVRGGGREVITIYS
WT yeast gro inh: growth inhibition of WT yeast, mitochondrial fusion screen | 2.1% of 190,000 active | inhibition, % at 10 µM | mitochondrial fusion phenotypic screen, WT strain; in the data active = inhibition above about 58%; tested in S. cerevisiae
RAM network inh: blocks the yeast RAM network; S. cerevisiae dse1pr::URA3 reporter, 5-FOA growth OD615, 2 d; analog-sensitive cbk1-as2 kinase mutant strain; 1.8% of 190,000 active; inhibition, % at 50 µM;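 active = inhibition above a set limit, 3 SD over mean compound inhibition, cut at about 8.4% in these data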;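 also: 0% = DMSO-only wells with no growth and 100% = 10 µM 1-NA-PP1 full growth; inhibition rescues growth on 5-FOA so higher OD means more RAM inhibition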
Yeast lifespan up: extends the lifespan of yeast; AID 775; inhibition of the nicotinamide effect, % at 10 µM; 0.68% of 130,000 active; S. cerevisiae growth with nicotinamide, OD615; deaD strain in restrictive glucose medium;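 active = inhibition above a set limit, placed 3 SD over the median of all compounds, cut at about 26% in these data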;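 also: 0% = nicotinamide-treated wells and 100% = cells grown without nicotinamide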
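Material: Modified budding yeast, DeaD strain | Medium: Restrictive glucose medium | Probe or stimulus: 1.5 mM nicotinamide | Dosing: Single dose 10 µM compound, 0.25% DMSO | Times: 48 h at 30 °C | Technique: OD615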
* hit, by the source's call; x = no result given. Sampled rows, rich in hits. Any-hit rate of the full collection: about 5.5%.

SMILES	BB579 growth dn	KCC2 mod	WT yeast gro inh	RAM network inh	Yeast lifespan up
CCS(=O)(=O)c1ccc2oc(SCC(=O)NC3CCCC(C)C3C)nc2c1 (configuration not stated)	-21	-3.7	-26	2	-8
COC(=O)c1[nH]c2ccccc2c1NC(=O)C(C)N1CC(C)OC(C)C1 (configuration not stated)	x	0.35	x	x	x
COCc1cc(=O)[nH]c(Sc2c(-c3ccccc3)c3ccc(Cl)cc3[nH]c2=O)n1	-1	0.38	-7	3	-1
COc1cc(Br)cc(-c2nc3c(c(=O)[nH]c(=O)n3Cc3ccccc3)n2C)c1O	-43	-0.21	9	3	63*
COc1cccc(CN(C)CC(=O)NC(=O)NCc2ccccc2)c1	-10	0.56	-18	-1	-2
Cc1cc(C)c2c(c1)/C(=N/NC(=S)Nc1ccc(F)cc1)CCC2	-13	2.9*	21	4	-9
CN1/C(=C\C(=O)Nc2cccc(Cl)c2)C(C)(C)c2ccccc21	-24	-0.85	78*	1	-6
COc1ccc(C(=O)NCc2nnc(SCC(=O)N3CCc4ccccc43)n2CCc2ccccc2)cc1	0	0.01	14	0	-4
O=[N+]([O-])c1cc2oc3c(c2c(C=NCc2ccncc2)c1O)CCCC3	9	-0.52	-4	0	67*
O=C1c2ccccc2CCC12N=NCC2c1ccc(Br)cc1 (configuration not stated)	-26	-0.37	68*	2	-5
CCC1Oc2ccc(C)cc2N(CC(=O)N(Cc2ccc(C)o2)C2CCCC2)C1=O (configuration not stated)	-22	-0.72	65*	7	x
C/C(=N/OC(=O)c1ccc(Cl)cc1Cl)c1oc(C)nc1C	x	0.56	x	x	x
O=C(OCc1ccc(Cl)cc1)c1ccccc1C(=O)c1ccccc1	-32	0.54	39	-1	-6
COc1ccc(CN(C)CC(=O)NC(=O)NCc2ccccc2)cc1OC	4	5*	-5	2	-1
Cc1ccc(CNc2nc3ccccc3s2)s1	-38	-0.81	-6	0	32*
O=C(Nc1cc(Cl)ccc1Oc1ccccc1)c1ccc(F)cc1	-42	0.4	66*	7	-10
CN(Cc1ccccc1)C(=O)c1ccccc1NC(=O)c1ccccc1	-29	x	12	1	-15
COc1cc(Cl)c(C)cc1NC(C)C(=O)Nc1cc(C(F)(F)F)ccc1N1CCOCC1 (configuration not stated)	-41	-0.19	65*	6	7
CCN(CC)CCSc1nc(O)c(-c2ccccc2)c(=O)n1-c1ccccc1	x	0.027	-1	2	x
O=S(Cc1cc(Sc2ccccc2)nc(-c2ccccc2)n1)c1ccccc1 (configuration not stated)	-37	x	59*	8	5
O=c1[nH]c(=O)n(Cc2ccco2)c2c1C(C(F)(F)F)(C(F)(F)F)N=C(Cc1ccccc1)N2	-11	-0.55	62*	3	-2
CCn1ncc(C2=NOC(C(=O)Nc3c(C)n(C)n(-c4ccccc4)c3=O)C2)c1C (configuration not stated)	48*	0.26	9	1	-11
Cc1cc(C)nc(SCc2cc(=O)c(OC(=O)c3ccc(S(=O)(=O)N(C)C)cc3)co2)n1	-18	-0.75	6	-1	-5
CCN(CC(=O)Nc1cc(Cl)ccc1C)c1ncnc2sc(C)c(C)c12	-13	-1.4	3	-1	1
Cc1ncc(N=Nc2ccccc2Cl)c(-c2ccccc2)n1	-52	x	2	6	-16
SMILES	BB579 growth dn	KCC2 mod	WT yeast gro inh	RAM network inh	Yeast lifespan up
CCOC(=O)c1ccc(NC(=O)CN2C(=O)C(CC)SC(CC)C2=O)cc1 (configuration not stated)	-22	-0.53	-32	9.6*	5
O=C(C(Cc1ccccc1)n1cccc1)N1CCN(c2cccc(Cl)c2)CC1 (configuration not stated)	-5	-0.0054	34	8.7*	2
CCC1C/C(=C\c2cccnc2)C(=O)/C(=C/c2cccnc2)C1 (configuration not stated)	-13	-0.3	64*	-1	84*
Cn1c(C(=O)OCC(=O)NCc2ccco2)cc2sccc21	-29	-1.6	6	4	-12
O=[N+]([O-])c1ccccc1Nc1c2ccccc2nc2ccccc12	x	0.56	-14	5	x
CN(Cc1ccccc1)C(=O)COC(=O)c1ccccc1NS(=O)(=O)c1cccc(N)c1	-27	1	-19	2	-2
FC(F)(F)c1cccc(OCC2CNC(=S)O2)c1 (configuration not stated)	x	0.15	x	x	x
O=C1CC(=O)N(c2ccccc2)c2ccccc21	-33	0.0084	2	2	0
CCN(CC)S(=O)(=O)c1ccc(C)c(N=C=S)c1	x	-0.52	27	4	x
